The values below come from ChEMBL document CHEMBL4000223, “Evaluation of substituted ebselen derivatives as potential trypanocidal agents” (Bioorg Med Chem Lett, 2017).

Broadly, the IC50 is the concentration that inhibits the measured activity by half. By EC50 is commonly meant the concentration needed to bring the measured effect to its halfway point. Low readings indicate greater potency, high ones weaker potency. As a reminder, the inhibition is how much of the control response was suppressed.

The nature of test [1]: Inhibition of recombinant Trypanosoma brucei His6-tagged HK1 expressed in Escherichia coli M15(pREP) harboring pQE30 using glucose as substrate by spectrophotometric based glucose 6-phosphate dehydrogenase enzyme coupled assay.
Test [2] has as its system Trypanosoma brucei. Nature of the test: Antitrypanosomal activity against Trypanosoma brucei 427 bloodstream forms after 72 hrs by CellTiter-Blue fluorescence assay. It counts as functional. Particulars: Trypanosoma brucei, 427, 72 h. The method in brief:
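Bloodstream-form cultures were run as triplicate dose-response series to derive 50% effective concentrations. Compounds were taken to this stage only if they gave more than 50% growth inhibition in the single-concentration screen. DMSO vehicle served as the negative control, and EbS was included as a positive control in each assay.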

In test [3] the test system is Trypanosoma brucei. Nature of the test: Antitrypanosomal activity against Trypanosoma brucei 427 bloodstream forms at 10 uM after 72 hrs by CellTiter-Blue fluorescence assay. The test is classed as functional. Particulars: Trypanosoma brucei, 427, 72 h. The gist of the method:
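Single-concentration growth screen of bloodstream-form cultures, run in triplicate. Percent inhibition was calculated against growth of parasites given DMSO vehicle on the same plate, which served as the negative control. EbS at the same concentration was included in each assay as a positive control.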
(The colour change of resazurin is a common sign of viable cells or microbes.)

The subject of test [4] is Trypanosoma brucei. Nature of the test: Inhibition of recombinant Trypanosoma brucei His6-tagged HK1 expressed in Escherichia coli M15(pREP) harboring pQE30 at 10 uM using glucose as substrate by spectrophotometric based glucose 6-phosphate dehydrogenase enzyme coupled assay. The gist of the method: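 Purified recombinant TbHK1 incubated with the compound at a single fixed screening concentration, after which enzyme activity was scored. Percent inhibition is recorded relative to uninhibited enzyme.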

The nature of test [5]: Inhibition of recombinant Trypanosoma brucei His6-tagged HK1 expressed in Escherichia coli M15(pREP) harboring pQE30 using glucose as substrate after 2 hrs by spectrophotometric based glucose 6-phosphate dehydrogenase enzyme coupled assay.
Test [6] relates to Trypanosoma brucei. Nature of the test: Antitrypanosomal activity against Trypanosoma brucei bloodstream forms after 72 hrs by CellTiter-Blue fluorescence assay. The test is classed as functional. The gist of the method:
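Bloodstream-form T. brucei cultures assayed in triplicate, with DMSO vehicle as negative control and a reference ebselen analogue as positive control on each plate. Growth inhibition is calculated against the DMSO controls of the same plate. Compounds giving over 50% inhibition in the single-concentration screen went on to triplicate dose-response curves to derive 50% effective concentrations.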

Test [7] is described as follows: Inhibition of recombinant Trypanosoma brucei HK1 expressed in Escherichia coli or yeast using glucose as substrate by spectrophotometric based glucose 6-phosphate dehydrogenase enzyme coupled assay.

`CC(C)C[C@@H](NC(=O)[C@@H](CCCCN)NC(=O)[C@@H](C)NC(=O)CNC(=O)CNC(=O)c1ccc(-n2sc3ccccc3c2=O)cc1)C(=O)O`: in test [1], the IC50 is above 10 µM. This compound yielded an EC50 in the test with Trypanosoma brucei [2] above 10 µM. Besides, at 10 µM the inhibition in the test on Trypanosoma brucei [3] was 26.4%. Besides, the inhibition in the test on Trypanosoma brucei [4] turned out to be 10.4%.
On to `COC(=O)Cn1sc2ccccc2c1=O`, for which the IC50 in test [1] is above 10 µM. In addition, the EC50 in the test on Trypanosoma brucei [2] is 0.28 µM. This compound also showed an inhibition at 10 µM with Trypanosoma brucei [3] of 98.3%. In addition, in the test on Trypanosoma brucei [4], the inhibition was found to be 12.8%.
Consider `O=C(O)c1cccc(-n2[se]c3ccccc3c2=O)c1`, for which the IC50 in test [1] was above 10 µM. Further, the EC50 in the test on Trypanosoma brucei [2] is above 10 µM. In addition, the inhibition at 10 µM in the test on Trypanosoma brucei [3] was found to be 0%. Moreover, the inhibition with Trypanosoma brucei [4] came to 18.5%.
In the case of `COC(=O)c1cccc(-n2[se]c3ccccc3c2=O)c1`, the IC50 in test [1] is above 10 µM. In the test with Trypanosoma brucei [2], this compound yielded an EC50 above 10 µM. The same compound had an inhibition at 10 µM in the test on Trypanosoma brucei [3] of 18%. The inhibition with Trypanosoma brucei [4] was determined as 0%.
As for `O=C(O)Cn1[se]c2ccccc2c1=O`, in test [1], the IC50 is above 10 µM. Also, the concentration for a half-maximal effect (EC50) in the test with Trypanosoma brucei [2] is above 10 µM. The same compound gave an inhibition at 10 µM with Trypanosoma brucei [3] of 0%. Besides, the inhibition in the test on Trypanosoma brucei [4] amounted to 0%.
Consider `COC(=O)c1ccc(-n2[se]c3ccccc3c2=O)cc1`, for which the IC50 in test [1] stood at 3.16 µM. Besides, it took 13 µM to reach a half-maximal effect with Trypanosoma brucei [2] (EC50). Also, testing at 10 µM in the test with Trypanosoma brucei [3] gave an inhibition of 38.6%. In the test with Trypanosoma brucei [4], the inhibition was 79%.
Turning to `O=c1c2ccccc2[se]n1-c1ccccc1` [EBSELEN], in test [5], the IC50 was determined as 0.05 µM. For the same compound, the response with Trypanosoma brucei [6] was half-maximal at 2.9 µM (EC50).
Turning to `O=C(O)c1cccc2c(=O)n(-c3ccccc3)[se]c12`, the 50% inhibitory concentration (IC50) in test [1] is above 10 µM. In the test with Trypanosoma brucei [2], the 50% effective concentration (EC50) was above 10 µM. In the test on Trypanosoma brucei [3], this compound showed an inhibition at 10 µM of 0%. Moreover, the inhibition in the test with Trypanosoma brucei [4] turned out to be 0%.
With `O=C(O)c1ccc(-n2sc3ccccc3c2=O)cc1`, in test [1], the IC50 is above 10 µM. The EC50 in the test with Trypanosoma brucei [2] is above 10 µM. Moreover, the inhibition at 10 µM in the test on Trypanosoma brucei [3] is 0%. Also, the inhibition with Trypanosoma brucei [4] came out at 0%.
Regarding `CC(C)C[C@@H](NC(=O)[C@@H](CCCCN)NC(=O)[C@@H](C)NC(=O)CNC(=O)CNC(=O)c1ccc(-n2[se]c3ccccc3c2=O)cc1)C(=O)O`, in test [1], the IC50 is above 10 µM. Besides, in the test on Trypanosoma brucei [2], the EC50 is above 10 µM. In addition, the inhibition at 10 µM in the test on Trypanosoma brucei [3] amounted to 44.1%. The inhibition with Trypanosoma brucei [4] was 0%.
On to `CC(C)C[C@H](NC(=O)[C@H](CCCCN)NC(=O)[C@H](C)NC(=O)CCOCCOCCNC(=O)c1ccc(-n2[se]c3ccccc3c2=O)cc1)C(=O)O`, for which the IC50 in test [1] was above 10 µM. For the same compound, the EC50 in the test on Trypanosoma brucei [2] is above 10 µM. For the same compound, the inhibition at 10 µM in the test with Trypanosoma brucei [3] stood at 25%. Besides, in the test on Trypanosoma brucei [4], the inhibition came out at 0%.
On to `O=C(O)c1nn(Cc2ccc(Cl)cc2Cl)c2ccccc12` [LONIDAMINE], for which the IC50 in test [7] was 850 µM.
As to `COC(=O)c1cccc2c(=O)n(-c3ccccc3)[se]c12`, the half-maximal inhibitory concentration (IC50) in test [1] was above 10 µM. The compound also yielded an EC50 with Trypanosoma brucei [2] of 10 µM. For the same compound, testing at 10 µM in the test on Trypanosoma brucei [3] gave an inhibition of 55.6%. Further, in the test with Trypanosoma brucei [4], the inhibition stood at 2.7%.
For the compound `COC(=O)c1cccc2c(=O)n(-c3ccccc3)sc12`, the IC50 in test [1] is above 10 µM. This compound also registered an EC50 in the test with Trypanosoma brucei [2] of 10 µM. Besides, the inhibition at 10 µM in the test with Trypanosoma brucei [3] was 52.5%. Further, the inhibition in the test with Trypanosoma brucei [4] was 18%.
`O=C(O)Cn1sc2ccccc2c1=O`: the IC50 in test [1] was above 10 µM. For the same compound, the EC50 in the test on Trypanosoma brucei [2] was found to be 7.2 µM. This compound also returned an inhibition at 10 µM in the test with Trypanosoma brucei [3] of 77.6%. In addition, in the test with Trypanosoma brucei [4], the inhibition came out at 0.87%.
For `O=C(O)c1cccc(-n2sc3ccccc3c2=O)c1`, in test [1], the half-inhibitory concentration (IC50) was above 10 µM. This compound registered a concentration giving a half-maximal response (EC50) in the test with Trypanosoma brucei [2] above 10 µM. The inhibition at 10 µM in the test with Trypanosoma brucei [3] was found to be 15.8%. Further, the inhibition in the test on Trypanosoma brucei [4] amounted to 0%.
For the compound `COC(=O)c1ccc(-n2sc3ccccc3c2=O)cc1`, in test [1], the IC50 is above 10 µM. In the test on Trypanosoma brucei [2], this compound registered an EC50 of 3.8 µM. For the same compound, 10 µM produced 66.5% inhibition in the test with Trypanosoma brucei [3]. Besides, the inhibition in the test on Trypanosoma brucei [4] was 22.8%.
As for `O=C(O)c1ccc(-n2[se]c3ccccc3c2=O)cc1`, in test [1], the half-maximal inhibitory concentration (IC50) was above 10 µM. The concentration for a half-maximal effect (EC50) in the test on Trypanosoma brucei [2] is above 10 µM. The compound further showed an inhibition at 10 µM in the test with Trypanosoma brucei [3] of 12%. In the test with Trypanosoma brucei [4], the inhibition was 17.2%.
Consider `CC(C)C[C@H](NC(=O)[C@H](CCCCN)NC(=O)[C@H](C)NC(=O)CCOCCOCCNC(=O)c1ccc(-n2sc3ccccc3c2=O)cc1)C(=O)O`, for which, in test [1], the IC50 was above 10 µM. The EC50 with Trypanosoma brucei [2] was above 10 µM. Also, at 10 µM the inhibition in the test on Trypanosoma brucei [3] was 35.4%. The inhibition in the test on Trypanosoma brucei [4] worked out at 0%.
In the case of `CC(C)C[C@@H](NC(=O)[C@@H](CCCCN)NC(=O)[C@@H](C)NC(=O)CNC(=O)CNC(=O)c1cccc2c(=O)n(-c3ccccc3)[se]c12)C(=O)O`, the half-inhibitory concentration (IC50) in test [1] was above 10 µM. Also, in the test with Trypanosoma brucei [2], the EC50 was above 10 µM. In the test with Trypanosoma brucei [3], this compound displayed an inhibition at 10 µM of 0%. Further, in the test on Trypanosoma brucei [4], the inhibition came to 0%.
With `CC(C)C[C@@H](NC(=O)[C@@H](CCCCN)NC(=O)[C@@H](C)NC(=O)CNC(=O)CNC(=O)Cn1[se]c2ccccc2c1=O)C(=O)O`, the IC50 in test [1] is above 10 µM. For the same compound, the EC50 with Trypanosoma brucei [2] was above 10 µM. In the test on Trypanosoma brucei [3], this compound returned an inhibition at 10 µM of 34.4%. The inhibition in the test with Trypanosoma brucei [4] came to 1.7%.
For the compound `O=C(O)c1cccc2c(=O)n(-c3ccccc3)sc12`, in test [1], the IC50 is above 10 µM. The same compound came in with an EC50 in the test on Trypanosoma brucei [2] above 10 µM. In the test on Trypanosoma brucei [3], this compound gave an inhibition at 10 µM of 10.9%. Further, the inhibition with Trypanosoma brucei [4] turned out to be 0%.
Consider `CC(C)C[C@@H](NC(=O)[C@@H](CCCCN)NC(=O)[C@@H](C)NC(=O)CNC(=O)CNC(=O)Cn1sc2ccccc2c1=O)C(=O)O`, for which the IC50 in test [1] is above 10 µM. Moreover, the EC50 with Trypanosoma brucei [2] is above 10 µM. The same compound yielded an inhibition at 10 µM with Trypanosoma brucei [3] of 28%. The inhibition with Trypanosoma brucei [4] stood at 3.7%.
Regarding `CC(C)C[C@@H](NC(=O)[C@@H](CCCCN)NC(=O)[C@@H](C)NC(=O)CNC(=O)CNC(=O)c1cccc2c(=O)n(-c3ccccc3)sc12)C(=O)O`, the IC50 in test [1] was above 10 µM. This compound displayed an EC50 in the test with Trypanosoma brucei [2] above 10 µM. This compound came in with an inhibition at 10 µM in the test with Trypanosoma brucei [3] of 0%. Also, the inhibition with Trypanosoma brucei [4] was determined as 0%.
For `O=c1c2ccccc2sn1-c1ccccc1`, the IC50 in test [5] was determined as 2 µM. In the test on Trypanosoma brucei [6], this compound gave an EC50 of 0.03 µM.
Turning to `COC(=O)c1cccc(-n2sc3ccccc3c2=O)c1`, in test [1], the IC50 is above 10 µM. For the same compound, in the test with Trypanosoma brucei [2], the EC50 was above 10 µM. Besides, the inhibition at 10 µM in the test on Trypanosoma brucei [3] turned out to be 8.8%. Besides, the inhibition in the test with Trypanosoma brucei [4] stood at 1.7%.
In the case of `COC(=O)Cn1[se]c2ccccc2c1=O`, the IC50 in test [1] was above 10 µM. Besides, the EC50 in the test with Trypanosoma brucei [2] was above 10 µM. In addition, the inhibition at 10 µM in the test with Trypanosoma brucei [3] amounted to 0%. For the same compound, in the test on Trypanosoma brucei [4], the inhibition came to 0%.
For `CC(C)C[C@@H](NC(=O)[C@@H](CCCCN)NC(=O)[C@@H](C)NC(=O)CNC(=O)CNC(=O)c1cccc(-n2sc3ccccc3c2=O)c1)C(=O)O`, the IC50 in test [1] is above 10 µM. The compound also showed an EC50 in the test with Trypanosoma brucei [2] above 10 µM. Moreover, 10 µM produced 0% inhibition with Trypanosoma brucei [3]. The inhibition with Trypanosoma brucei [4] stood at 0%.
In the case of `CC(C)C[C@@H](NC(=O)[C@@H](CCCCN)NC(=O)[C@@H](C)NC(=O)CNC(=O)CNC(=O)c1cccc(-n2[se]c3ccccc3c2=O)c1)C(=O)O`, the IC50 in test [1] is above 10 µM. In the test on Trypanosoma brucei [2], this compound had an EC50 above 10 µM. The compound also registered an inhibition at 10 µM in the test on Trypanosoma brucei [3] of 28.4%. In the test with Trypanosoma brucei [4], the inhibition was found to be 0%.
